Among the data in ChEMBL document CHEMBL4828712, “Design of gp120 HIV-1 entry inhibitors by scaffold hopping via isosteric replacements” (Eur J Med Chem, 2021) are IC50, CC50 and inhibition values, retold here.

Calls of active or inactive are those of the source. No cut-off for these calls is given here.

A short description of data set [1]: Inhibition of gp120 in HIV-1 NL4-3 HXB-2-Luc pseudotyped virus infected in human TZM-bl cells assessed as reduction in viral infection pretreated for 30 mins before viral infection and measured after 3 days by luciferase based single cycle infection assay. It counts as cell-based, HIV-1 M:B_HXB2R. The settings on record: Human immunodeficiency virus 1, NL4-3, TZM-bl. In outline:
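Single-cycle infection of TZM-bl cells with the HIV-1 NL4-3-HXB2-Luc pseudotyped virus bearing Env of lab-adapted HIV-1 HXB-2 (CXCR4-tropic), with luciferase read-out.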

A short description of data set [2]: (§1) Cytotoxicity against human TZM-bl cells assessed as reduction in cell viability incubated for 3 days by XTT assay. It counts as cell-based. The settings on record: TZM-bl cells, time 3 day.
The nature of data set [3]: Inhibition of glycoprotein in VSV-G pseudotyped MLV virus infected in human U87/CD4/CCR5 cells assessed as inhibition of viral infection pretreated for 30 mins before viral infection and measured after 3 days by luciferase based single cycle infection assay. The class given is cell-based. The settings on record: Murine leukemia virus. In outline:
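Specificity counter-screen in which U87-CD4-CCR5 cells are infected with the luciferase-reporter control pseudovirus MLV-GP/VSV-G/Luc; IC50 is derived from inhibition of infection.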

A short description of data set [4]: Cytotoxicity against human U87/CD4/CCR5 cells assessed as reduction in cell viability incubated for 3 days by XTT assay. The class given is cell-based. The settings on record: time 3 day; for CC50 at 72 h: U87/CD4/CCR5 cells. In a few lines:
(§2)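 Viability read by the colorimetric XTT method in the stated cell line, run alongside the antiviral assays on the same cells; CC50 calculated from the viability data; values reported as mean ± standard deviation.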
For orientation: Formazan colour is commonly taken as a measure of viable cells.

Data set [5] addresses Human immunodeficiency virus type 1 reverse transcriptase (Human immunodeficiency virus 1, UniProt Q72547). Put plainly: Inhibition of recombinant HIV1 reverse transcriptase by colorimetric assay.
The test system of the next data set is TZM. The data set is described as §1. It counts as cell-based. The settings on record: tzm, 72 h, time 3 day.
The target in data set [6] is Envelope glycoprotein gp160 (Human immunodeficiency virus 1) (UniProt Q6QLK5). Put plainly: Inhibition of gp120 in HIV-1 ADA infected in CD4-negative dog Cf2Th-CCR5 cells assessed as antagonism of viral entry by measuring inhibition of viral infection at 20 to 60 uM pretreated for 30 mins before viral infection and incubated for 48 hrs by luciferase assay. It counts as cell-based. The settings on record: dose 20-60 µM, time 48.5 hrs. In a few lines:
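CD4-negative Cf2Th-CCR5 cells infected with a luciferase-expressing recombinant CD4-dependent HIV-1 ADA pseudovirus under escalating compound concentrations. Read-out is relative infectivity: infection with compound divided by infection without compound. Three independent experiments, each run in triplicate.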

Data set [7] can be described thus: Cytotoxicity against CD4-negative dog Cf2Th-CCR5 cells assessed as reduction in cell viability incubated for 3 days by XTT assay. The class given is cell-based, Canis lupus familiaris. The settings on record: time 3 day; for CC50: cf2th-ccr5, 72 h. In a few lines: as §2

Envelope glycoprotein gp160 (Human immunodeficiency virus 1), sequence (Q6QLK5 1-814): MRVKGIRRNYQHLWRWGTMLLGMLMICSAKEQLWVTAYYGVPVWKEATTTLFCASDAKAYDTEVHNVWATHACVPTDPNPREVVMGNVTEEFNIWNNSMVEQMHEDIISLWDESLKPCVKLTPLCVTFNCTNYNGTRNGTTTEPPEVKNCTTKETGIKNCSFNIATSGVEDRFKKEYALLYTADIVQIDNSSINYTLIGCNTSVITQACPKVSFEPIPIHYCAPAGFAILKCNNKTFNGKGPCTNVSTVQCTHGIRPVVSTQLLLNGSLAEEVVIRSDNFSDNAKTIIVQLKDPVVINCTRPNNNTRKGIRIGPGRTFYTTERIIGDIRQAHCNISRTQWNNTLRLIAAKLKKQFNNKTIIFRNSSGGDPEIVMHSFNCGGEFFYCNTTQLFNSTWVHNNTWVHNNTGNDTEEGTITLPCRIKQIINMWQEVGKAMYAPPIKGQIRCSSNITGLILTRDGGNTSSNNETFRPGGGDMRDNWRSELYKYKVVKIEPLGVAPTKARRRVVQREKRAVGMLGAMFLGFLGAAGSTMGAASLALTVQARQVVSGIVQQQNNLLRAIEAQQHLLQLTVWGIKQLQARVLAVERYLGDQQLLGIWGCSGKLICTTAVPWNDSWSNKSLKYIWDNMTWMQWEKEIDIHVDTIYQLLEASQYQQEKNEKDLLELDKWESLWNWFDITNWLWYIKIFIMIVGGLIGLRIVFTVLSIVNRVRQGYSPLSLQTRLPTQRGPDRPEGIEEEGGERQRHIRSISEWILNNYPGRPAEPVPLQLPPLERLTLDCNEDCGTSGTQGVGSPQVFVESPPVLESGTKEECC

By IC50 is commonly meant the point on the concentration scale where inhibition reaches its midpoint. Broadly, the CC50 is the concentration giving 50% cytotoxicity. Regarding `Cc1nc([C@@H](CN)NC(=O)NC(=O)c2ccc(Cl)cc2)sc1CO`, in data set [1], the concentration for half-maximal inhibition (IC50) is above 54 µM. For the same molecule, the CC50 at 72 h in data set [2] is above 54 µM.
Consider `Cc1nc([C@@H](CN)NC(=O)C(=O)Nc2ccc(Cl)cc2)sc1CO`, for which, in data set [1], the IC50 was above 27 µM. Also, the CC50 at 72 h in data set [2] is above 54 µM.
In the case of `NC[C@@H](NC(=O)c1ccc(OCC2CCCCC2)cc1)c1ncc(CO)s1`, the IC50 in data set [1] was above 15 µM. The CC50 at 72 h in data set [2] came out at 28.2 µM.
For the molecule `NC[C@H](NC(=O)Cc1ccc(OCC2CCCCC2)cc1)c1ncc(CO)s1`, the IC50 in data set [1] was above 25 µM. In data set [2], the CC50 at 72 h is 47.5 µM.
Take `NC[C@H](NC(=O)c1ccc(C2CCCCC2)[nH]1)c1ncc(CO)s1`: the IC50 in data set [1] is above 17 µM. In addition, the CC50 at 72 h in data set [2] was above 57 µM.
On to `Cc1nc([C@H](CN)NC(=O)c2cc3cc(Cl)ccc3[nH]2)sc1CO`, for which the IC50 in data set [1] was determined as 50 µM. The CC50 at 72 h in data set [2] was above 55 µM.
On to `NC[C@H](NC(=O)c1ccc(-c2ccc(Cl)cc2)[nH]1)c1nccs1`, for which the IC50 in data set [1] turned out to be 1 µM; in data set [3], 16.2 µM; in data set [5], 18.9 µM. For the same molecule, the CC50 at 72 h was determined as 36.5 µM in data set [2] and 59.1 µM in data set [4].
For `NC[C@H](NC(=O)c1ccc(OCC2CCCCC2)cc1)c1ncc(CO)s1`, the IC50 in data set [1] was above 15 µM. In data set [2], the CC50 at 72 h was determined as 26.5 µM.
For the molecule `NC[C@@H](NC(=O)Cc1ccc(OCC2CCCCC2)cc1)c1ncc(CO)s1`, the IC50 in data set [1] was above 25 µM. For the same molecule, the CC50 at 72 h in data set [2] was found to be 27.9 µM.
With `Cc1nc([C@H](CN)NC(=O)C(=O)Nc2ccc(Cl)cc2)sc1CO`, the half-maximal inhibitory concentration (IC50) in data set [1] is above 27 µM. Moreover, the CC50 at 72 h in data set [2] was above 54 µM.
For `Cc1nc([C@@H](CN)NC(=O)c2cc3cc(Cl)ccc3[nH]2)sc1CO`, the IC50 in data set [1] was above 40 µM. In data set [2], the CC50 at 72 h was found to be 47 µM.
Regarding `NC[C@@H](NC(=O)C(=O)NCc1ccc(Cl)c(F)c1)c1ncc(CO)s1`, the IC50 in data set [1] is above 15 µM. The CC50 at 72 h in data set [2] is above 77.6 µM.
Consider `NCCNC(=O)c1ccc(-c2ccc(Cl)c(F)c2)[nH]1`, for which the IC50 in data set [1] stood at 3.3 µM. The 50% cytotoxic concentration (CC50) with TZM is 17.8 µM.
For `NC[C@@H](NC(=O)CNCc1ccc(Cl)cc1)c1ncc(CO)s1`, in data set [1], the IC50 is above 23.4 µM. In data set [2], the cytotoxic concentration (CC50) at 72 h is above 70 µM.
As to `Cc1nc([C@H](CCN)NC(=O)C(=O)Nc2ccc(Cl)cc2)sc1CO`, the IC50 in data set [1] is at least 14.7 µM. In addition, the 50% cytotoxic concentration (CC50) at 72 h in data set [2] was at least 38.3 µM.
As to `O=C(NC1CCNCC1)c1ccc(-c2ccc(Cl)c(F)c2)[nH]1`, the IC50 in data set [1] was found to be 4.9 µM. Also, the CC50 at 72 h in data set [2] was determined as 9.7 µM.
On to `NC[C@H](NC(=O)c1ccc(NCC2CCCCC2)cc1)c1ncc(CO)s1`, for which the IC50 in data set [1] was above 15 µM. In addition, the CC50 at 72 h in data set [2] worked out at 56.5 µM.
In the case of `Cc1nc([C@@H](CN)NC(=O)c2cc3ccccc3[nH]2)sc1CO`, the IC50 in data set [1] is above 60 µM. For the same molecule, the CC50 at 72 h in data set [2] is above 60 µM.
With `Cc1cc(-c2ccc(C(F)(F)F)cn2)[nH]c1C(=O)NC(CN)c1ncc(CO)s1` (stereo not given), the inhibition result in data set [6] is “Active”. Besides, the CC50 in data set [7] is above 47 µM.
For the molecule `NC[C@H](NC(=O)CNCc1ccc(Cl)cc1)c1ncc(CO)s1`, in data set [1], the IC50 is above 23.4 µM. The CC50 at 72 h in data set [2] was above 70 µM.
As for `Cc1nc([C@@H](CCN)NC(=O)C(=O)Nc2ccc(Cl)cc2)sc1CO`, the 50% inhibitory concentration (IC50) in data set [1] turned out to be 10.6 µM. In data set [2], the half-maximal cytotoxic concentration (CC50) at 72 h was at least 46.6 µM.
For `O=C(N[C@@H](CC1CCNCC1)c1nc(CO)cs1)c1ccc(-c2ccc(C(F)(F)F)cc2)[nH]1`, in that order: above 12.5 µM and above 40 µM.
For `Cc1nc([C@H](CN)NC(=O)NC(=O)c2ccc(Cl)cc2)sc1CO`, in that order: above 54 µM and above 54 µM.
Take `CC1(C)CC(NC(=O)C(=O)Nc2ccc(Cl)cc2)CC(C)(C)N1`: the half-maximal inhibitory concentration (IC50) in data set [1] was 6.9 µM; in data set [5] it was above 300 µM. For the same molecule, the CC50 at 72 h in data set [2] came out at 60 µM. For the same molecule, in data set [7], the CC50 was above 60 µM.
With `NC[C@@H](NC(=O)c1ccc(NCC2CCCCC2)cc1)c1ncc(CO)s1`, the IC50 in data set [1] is above 15 µM. The CC50 at 72 h in data set [2] came to 56.5 µM.
In the case of `NC[C@@H](NC(=O)c1ccc(-c2ccc(Cl)cc2)[nH]1)c1nccs1`, the IC50 in data set [1] is 2.4 µM; in data set [3] it was 12 µM; in data set [5], 31 µM. The CC50 at 72 h stood at 38.9 µM in data set [2], 45.5 µM in data set [4] and 24.7 µM in data set [7] (CD4-negative Cf2Th-CCR5 cells). Besides, in data set [6], the inhibition entry is “Active”.
Consider `O=C(NC1(c2nc(CO)cs2)CCNCC1)c1ccc(-c2ccc(C(F)(F)F)cc2)[nH]1`, for which the IC50 in data set [1] was 5 µM; in data set [3] it was 6.2 µM; in data set [5], 1.7 µM. Also, the CC50 was 33.7 µM in the data set on TZM and 57.7 µM in data set [4] (u87/cd4/ccr5, 72 h).
On to `O=C(N[C@H](CC1CCNCC1)c1nc(CO)cs1)c1ccc(-c2ccc(C(F)(F)F)cc2)[nH]1`, for which the IC50 in data set [1] was above 12.5 µM. Further, the CC50 at 72 h in data set [2] is above 40 µM.
Regarding `Cc1nc([C@H](CN)NC(=O)c2cc3ccccc3[nH]2)sc1CO`, in data set [1], the IC50 is above 60 µM. The CC50 at 72 h in data set [2] was above 60 µM.
Regarding `NC[C@H](NC(=O)C(=O)NCc1ccc(Cl)c(F)c1)c1ncc(CO)s1`, in data set [1], the IC50 was above 15 µM. In data set [2], the CC50 at 72 h was above 77.6 µM.
For `NC[C@@H](NC(=O)c1ccc(C2CCCCC2)[nH]1)c1ncc(CO)s1`, in that order: above 17 µM and above 57 µM.
